Measurements published in ChEMBL document CHEMBL5620437, “Discovery of Conformationally Constrained ALK2 Inhibitors” (J Med Chem, 2024).
The source made the active and inactive calls. The rule behind the calls is not given here.

Assays:
[1] = Metabolic stability in CD-1 mouse liver microsome at 1 uM in presence of NADPH-regeneration system incubated for 60 mins by LC/MS analysis; type: ADME; details: liver microsomes, read-out: Stability
Method in brief: (§1)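 Compound 1 μM final (0.1% DMSO) in 0.1 M potassium phosphate pH 7.4 with male CD-1 mouse or pooled human liver microsomes at 0.5 mg/mL protein plus NADPH-regeneration mix. Sampled at 0 and 60 min at 37 °C, in duplicate. Parent remaining by LC/MS peak area.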

[2] = Metabolic stability in human liver microsome at 1 uM in presence of NADPH-regeneration system incubated for 60 mins by LC/MS analysis; type: ADME; details: liver microsomes, read-out: Stability; method in brief: as §1
[3] = Apparent permeability across apical to basolateral side in human Caco-2 cells incubated for 2 hrs by LC/MS analysis; type: ADME, cell-based
Method in brief: (§2)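 Caco-2 (C2BBE1) cells seeded 40,000/well on 1.0 μm PET inserts, grown 21–22 days; HBSS with 10 mM HEPES, 15 mM glucose, pH 7.4. Compound 5 μM in donor (0.1% DMSO), receiver with 1% BSA; 2 h at 37 °C shaking. Metoprolol, atenolol, Lucifer yellow, digoxin controls. LC/MS peak areas; two technical replicates; efflux ratio = Papp B-A / Papp A-B.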

[4] = Apparent permeability across basolateral to apical side in human Caco-2 cells incubated for 2 hrs by LC/MS analysis; type: ADME, cell-based; method in brief: as §2
[5] = molecular target: T1, Activin receptor type-1 (Homo sapiens, UniProt Q04771); experiment: Inhibition of ALK2 in human HEK293 cells using NanoGlo as substrate incubated for 2 hrs by NanoBRET assay; type: cell-based
T1 sequence (Q04771 whole entry): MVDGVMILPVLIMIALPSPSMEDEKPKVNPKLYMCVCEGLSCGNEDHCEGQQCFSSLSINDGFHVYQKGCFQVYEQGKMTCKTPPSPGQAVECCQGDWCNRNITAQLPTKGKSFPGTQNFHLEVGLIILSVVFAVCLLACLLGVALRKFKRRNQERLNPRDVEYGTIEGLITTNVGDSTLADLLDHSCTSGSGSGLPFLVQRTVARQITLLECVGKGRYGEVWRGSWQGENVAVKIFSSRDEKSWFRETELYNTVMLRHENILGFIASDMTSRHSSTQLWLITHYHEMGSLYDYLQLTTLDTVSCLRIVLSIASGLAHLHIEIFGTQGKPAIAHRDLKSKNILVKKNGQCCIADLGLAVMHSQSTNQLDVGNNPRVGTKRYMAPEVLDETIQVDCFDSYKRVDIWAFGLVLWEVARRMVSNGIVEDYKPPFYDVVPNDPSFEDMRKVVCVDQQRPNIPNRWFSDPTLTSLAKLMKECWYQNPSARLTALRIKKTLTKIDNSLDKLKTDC

[6] = Drug concentration in NOD-SCID mouse plasma at 25 mg/kg, po measured at 0.5 hrs by LC-MS/MS analysis; type: ADME, organism-based
Method in brief: (§3)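 Male NOD-SCID mice given 25 mg/kg orally in 5% DMSO, 47.5% PEG, 47.5% deionized water with 10% Tween80. Plasma drug levels measured at 0.5, 1, 2, 6 and 24 h; demethylated metabolites also quantified.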

[7] = Drug concentration in NOD-SCID mouse plasma at 25 mg/kg, po measured at 1 hrs by LC-MS/MS analysis; type: ADME, organism-based; method in brief: as §3
[8] = Drug concentration in NOD-SCID mouse plasma at 25 mg/kg, po measured at 2 hrs by LC-MS/MS analysis; type: ADME, organism-based; method in brief: as §3
[9] = Drug concentration in NOD-SCID mouse plasma at 25 mg/kg, po measured at 6 hrs by LC-MS/MS analysis; type: ADME, organism-based; method in brief: as §3
[10] = Drug concentration in NOD-SCID mouse plasma at 10 mg/kg, po measured at 2 hrs by LC-MS/MS analysis; type: ADME, organism-based
Method in brief: (§4)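 Male NOD-SCID mice dosed orally at 10 mg/kg. Plasma and brain concentrations of parent and demethylated metabolites measured at 2 and 4 h. Kp = Cbrain/Cplasma at 4 h.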

[11] = Drug concentration in NOD-SCID mouse brain at 10 mg/kg, po measured at 2 hrs by LC-MS/MS analysis; type: ADME, organism-based; details: read-out: Ct; method in brief: as §4
[12] = Drug concentration in NOD-SCID mouse plasma at 10 mg/kg, po measured at 4 hrs by LC-MS/MS analysis; type: ADME, organism-based; method in brief: as §4
[13] = Drug concentration in NOD-SCID mouse brain at 10 mg/kg, po measured at 4 hrs by LC-MS/MS analysis; type: ADME, organism-based; details: read-out: Ct; method in brief: as §4
[14] = Ratio of drug concentration in brain to plasma in NOD-SCID mouse brain at 10 mg/kg, po measured at 4 hrs by LC-MS/MS analysis; type: ADME, organism-based; details: read-out: BPR; method in brief: as §4
[15] = Dissociation constant, pKa of compound; type: physicochemical
[16] = molecular target: T1, Activin receptor type-1; experiment: Inhibition of N-terminal GST-his6 tagged human recombinant ALK2 (145 to 509 residues) expressed in Sf9 insect cells in presence of ATP by radiometric kinase assay
[17] = molecular target: Epithelial discoidin domain-containing receptor 1 (Homo sapiens) (UniProt Q08345); experiment: Inhibition of human recombinant DDR1 (492 to end residues) using KKKSPGEYVNIEF as substrate at 1 uM incubated for 40 mins by scintillation based radiometric LeadHunter assay relative to control
Sequence of Epithelial discoidin domain-containing receptor 1 (Homo sapiens) (Q08345 whole entry, the tested form may be a part): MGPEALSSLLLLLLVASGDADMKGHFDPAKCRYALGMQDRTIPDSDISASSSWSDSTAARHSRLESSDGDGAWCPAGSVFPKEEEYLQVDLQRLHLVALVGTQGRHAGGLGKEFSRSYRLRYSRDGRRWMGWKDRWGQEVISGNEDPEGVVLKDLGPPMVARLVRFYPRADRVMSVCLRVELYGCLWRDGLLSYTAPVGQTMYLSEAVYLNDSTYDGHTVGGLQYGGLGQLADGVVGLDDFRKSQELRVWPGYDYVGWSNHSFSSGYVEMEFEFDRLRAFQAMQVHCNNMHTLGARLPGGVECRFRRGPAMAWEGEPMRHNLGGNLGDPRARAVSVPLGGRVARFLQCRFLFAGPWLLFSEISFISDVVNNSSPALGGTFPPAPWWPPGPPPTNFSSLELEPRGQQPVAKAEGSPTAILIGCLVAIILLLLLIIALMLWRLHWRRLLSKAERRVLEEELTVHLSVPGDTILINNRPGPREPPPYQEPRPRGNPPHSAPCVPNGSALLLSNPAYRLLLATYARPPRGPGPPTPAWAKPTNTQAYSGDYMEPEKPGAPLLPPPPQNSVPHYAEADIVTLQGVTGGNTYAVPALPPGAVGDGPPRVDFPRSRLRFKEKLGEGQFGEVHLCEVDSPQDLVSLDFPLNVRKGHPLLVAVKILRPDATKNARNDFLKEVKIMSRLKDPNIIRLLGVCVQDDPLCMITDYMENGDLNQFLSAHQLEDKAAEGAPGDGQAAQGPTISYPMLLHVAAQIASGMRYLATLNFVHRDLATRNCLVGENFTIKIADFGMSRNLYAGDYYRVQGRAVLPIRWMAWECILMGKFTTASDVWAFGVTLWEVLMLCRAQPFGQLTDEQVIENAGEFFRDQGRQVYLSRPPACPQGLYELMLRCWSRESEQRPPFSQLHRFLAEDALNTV

[18] = molecular target: TRAF2 and NCK-interacting protein kinase (Homo sapiens) (UniProt Q9UKE5); experiment: Inhibition of human recombinant TNIK (1 to 367 residues) using RLGRDKYKTLRQI as substrate at 1 uM incubated for 40 mins by scintillation based radiometric LeadHunter assay relative to control
Sequence of TRAF2 and NCK-interacting protein kinase (Homo sapiens) (Q9UKE5 whole entry, looked up, the tested form may be a part): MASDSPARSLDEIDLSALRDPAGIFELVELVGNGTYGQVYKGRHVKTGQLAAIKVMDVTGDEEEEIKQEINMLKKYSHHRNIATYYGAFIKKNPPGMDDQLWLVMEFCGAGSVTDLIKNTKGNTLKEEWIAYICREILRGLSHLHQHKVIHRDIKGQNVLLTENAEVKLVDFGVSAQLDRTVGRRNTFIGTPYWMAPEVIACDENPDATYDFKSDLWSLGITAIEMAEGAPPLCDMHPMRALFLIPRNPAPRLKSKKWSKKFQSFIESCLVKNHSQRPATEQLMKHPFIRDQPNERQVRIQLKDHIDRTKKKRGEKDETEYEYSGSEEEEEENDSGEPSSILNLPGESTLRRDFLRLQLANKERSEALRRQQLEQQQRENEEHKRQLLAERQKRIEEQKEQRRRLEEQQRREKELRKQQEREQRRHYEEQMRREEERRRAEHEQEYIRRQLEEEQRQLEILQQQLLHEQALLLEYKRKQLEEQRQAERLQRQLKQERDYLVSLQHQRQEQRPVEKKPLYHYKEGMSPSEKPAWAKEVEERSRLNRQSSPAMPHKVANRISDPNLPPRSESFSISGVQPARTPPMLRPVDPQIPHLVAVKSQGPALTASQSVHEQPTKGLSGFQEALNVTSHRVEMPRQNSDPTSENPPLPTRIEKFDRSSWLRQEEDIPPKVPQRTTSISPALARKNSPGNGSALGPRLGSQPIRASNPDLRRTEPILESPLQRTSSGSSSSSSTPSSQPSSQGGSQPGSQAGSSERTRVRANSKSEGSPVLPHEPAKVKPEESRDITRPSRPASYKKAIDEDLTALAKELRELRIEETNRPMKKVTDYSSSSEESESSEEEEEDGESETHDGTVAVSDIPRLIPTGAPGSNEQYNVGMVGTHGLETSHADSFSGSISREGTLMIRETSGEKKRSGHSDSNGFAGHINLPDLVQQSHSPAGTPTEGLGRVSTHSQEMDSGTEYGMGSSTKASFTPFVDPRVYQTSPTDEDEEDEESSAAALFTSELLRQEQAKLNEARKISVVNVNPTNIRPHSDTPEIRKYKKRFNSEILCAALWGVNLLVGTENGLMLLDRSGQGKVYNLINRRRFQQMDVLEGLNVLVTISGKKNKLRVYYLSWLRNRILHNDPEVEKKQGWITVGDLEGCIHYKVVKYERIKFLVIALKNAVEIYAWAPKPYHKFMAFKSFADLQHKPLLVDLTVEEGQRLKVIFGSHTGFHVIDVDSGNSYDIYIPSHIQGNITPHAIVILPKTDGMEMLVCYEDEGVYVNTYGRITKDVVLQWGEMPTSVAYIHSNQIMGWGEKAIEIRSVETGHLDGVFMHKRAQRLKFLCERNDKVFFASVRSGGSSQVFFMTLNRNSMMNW

[19] = Drug concentration in NOD-SCID mouse plasma at 25 mg/kg, po measured at 24 hrs by LC-MS/MS analysis; type: ADME, organism-based; method in brief: as §3
[20] = molecular target: Epithelial discoidin domain-containing receptor 1 (Homo sapiens) (UniProt Q08345); experiment: Inhibition of human recombinant DDR1 (492 to end residues) using KKKSPGEYVNIEF as substrate incubated for 40 mins by scintillation based radiometric LeadHunter assay
[21] = molecular target: Receptor-interacting serine/threonine-protein kinase 2 (Homo sapiens) (UniProt O43353); experiment: Inhibition of human recombinant RIPK2 (1 to 299 residues) incubated for 120 mins in presence of ATP by scintillation based radiometric LeadHunter assay
Sequence of Receptor-interacting serine/threonine-protein kinase 2 (Homo sapiens) (O43353 whole entry, the tested form may be a part): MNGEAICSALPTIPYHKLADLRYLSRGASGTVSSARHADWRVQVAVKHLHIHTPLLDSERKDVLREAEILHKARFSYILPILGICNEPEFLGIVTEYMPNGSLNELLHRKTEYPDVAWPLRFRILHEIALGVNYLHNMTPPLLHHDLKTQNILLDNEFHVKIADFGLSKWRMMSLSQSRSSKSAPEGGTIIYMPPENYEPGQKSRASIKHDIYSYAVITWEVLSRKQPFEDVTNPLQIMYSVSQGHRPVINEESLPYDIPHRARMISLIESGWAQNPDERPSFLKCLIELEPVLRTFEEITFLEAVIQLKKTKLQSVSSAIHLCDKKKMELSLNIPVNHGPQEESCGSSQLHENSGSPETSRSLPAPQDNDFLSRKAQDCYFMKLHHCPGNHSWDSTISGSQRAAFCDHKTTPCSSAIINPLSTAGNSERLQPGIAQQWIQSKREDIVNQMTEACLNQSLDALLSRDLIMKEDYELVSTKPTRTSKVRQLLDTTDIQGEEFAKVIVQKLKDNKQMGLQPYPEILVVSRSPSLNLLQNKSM

[22] = molecular target: Protein-tyrosine kinase 6 (Homo sapiens) (UniProt Q13882); experiment: Inhibition of full length human recombinant BRK using poly Glu as substrate incubated for 40 mins by scintillation based radiometric LeadHunter assay
Sequence of Protein-tyrosine kinase 6 (Homo sapiens) (Q13882 whole entry, looked up): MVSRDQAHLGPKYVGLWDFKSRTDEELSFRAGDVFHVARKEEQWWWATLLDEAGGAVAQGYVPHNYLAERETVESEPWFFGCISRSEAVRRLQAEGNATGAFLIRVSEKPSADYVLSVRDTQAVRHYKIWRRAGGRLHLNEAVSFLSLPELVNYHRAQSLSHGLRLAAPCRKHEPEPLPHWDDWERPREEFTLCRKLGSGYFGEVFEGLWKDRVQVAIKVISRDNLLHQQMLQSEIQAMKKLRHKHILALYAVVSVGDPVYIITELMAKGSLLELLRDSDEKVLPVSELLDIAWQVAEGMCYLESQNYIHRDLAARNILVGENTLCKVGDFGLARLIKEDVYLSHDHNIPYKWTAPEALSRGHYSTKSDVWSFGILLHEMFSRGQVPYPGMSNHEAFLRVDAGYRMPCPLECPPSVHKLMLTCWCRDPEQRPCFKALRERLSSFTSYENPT

[23] = tested on: Epidermal growth factor receptor (Homo sapiens), P00533 [L858R]; experiment: Inhibition of human EGFR L858R mutant (696 to end residues) using poly Glu as substrate incubated for 40 mins by scintillation based radiometric LeadHunter assay
Sequence of Epidermal growth factor receptor (Homo sapiens), P00533 [L858R] (P00533 whole entry L858R): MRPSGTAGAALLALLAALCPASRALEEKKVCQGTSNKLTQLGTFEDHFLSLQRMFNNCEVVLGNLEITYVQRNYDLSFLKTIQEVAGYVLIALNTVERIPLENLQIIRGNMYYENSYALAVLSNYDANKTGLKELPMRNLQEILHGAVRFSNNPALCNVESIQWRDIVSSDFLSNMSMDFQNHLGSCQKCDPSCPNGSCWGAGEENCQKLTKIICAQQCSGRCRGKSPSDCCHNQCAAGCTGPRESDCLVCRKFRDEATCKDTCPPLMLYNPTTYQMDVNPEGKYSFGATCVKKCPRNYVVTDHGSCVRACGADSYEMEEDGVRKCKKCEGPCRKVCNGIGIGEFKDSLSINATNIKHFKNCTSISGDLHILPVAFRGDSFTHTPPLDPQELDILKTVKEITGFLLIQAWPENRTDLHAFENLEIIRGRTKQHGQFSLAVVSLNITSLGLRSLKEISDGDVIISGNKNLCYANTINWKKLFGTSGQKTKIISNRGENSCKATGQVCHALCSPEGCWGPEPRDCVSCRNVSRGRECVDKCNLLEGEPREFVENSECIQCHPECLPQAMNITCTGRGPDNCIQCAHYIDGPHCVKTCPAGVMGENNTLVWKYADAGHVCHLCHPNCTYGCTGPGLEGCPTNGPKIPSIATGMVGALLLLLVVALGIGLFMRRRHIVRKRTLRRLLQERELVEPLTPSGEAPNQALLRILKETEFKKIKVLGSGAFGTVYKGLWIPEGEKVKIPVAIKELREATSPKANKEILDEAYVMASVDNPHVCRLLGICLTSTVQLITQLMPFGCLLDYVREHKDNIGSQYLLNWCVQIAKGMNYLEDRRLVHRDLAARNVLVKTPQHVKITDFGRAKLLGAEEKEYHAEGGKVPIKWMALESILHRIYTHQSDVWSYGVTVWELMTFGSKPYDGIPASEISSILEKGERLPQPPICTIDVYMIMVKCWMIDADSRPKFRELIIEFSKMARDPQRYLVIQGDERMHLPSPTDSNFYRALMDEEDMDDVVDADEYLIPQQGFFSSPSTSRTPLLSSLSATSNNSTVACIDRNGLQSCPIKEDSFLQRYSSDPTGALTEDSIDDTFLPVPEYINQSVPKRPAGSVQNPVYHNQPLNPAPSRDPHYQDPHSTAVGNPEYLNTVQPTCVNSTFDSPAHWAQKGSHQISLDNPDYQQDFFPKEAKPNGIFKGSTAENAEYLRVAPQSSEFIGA

[24] = tested on: Epidermal growth factor receptor (Homo sapiens), P00533 [L861Q]; experiment: Inhibition of human EGFR L861Q mutant (696 to end residues) using poly Glu as substrate incubated for 40 mins by scintillation based radiometric LeadHunter assay
[25] = molecular target: TRAF2 and NCK-interacting protein kinase (Homo sapiens) (UniProt Q9UKE5); experiment: Inhibition of human recombinant TNIK (1 to 367 residues) using RLGRDKYKTLRQI as substrate incubated for 40 mins by scintillation based radiometric LeadHunter assay
[26] = molecular target: Tyrosine-protein kinase Lyn (Homo sapiens) (UniProt P07948); experiment: Inhibition of full length human recombinant LYN (1 to 367 residues) using poly Glu as substrate incubated for 40 mins by scintillation based radiometric LeadHunter assay
Sequence of Tyrosine-protein kinase Lyn (Homo sapiens) (P07948 2-512 limits assumed): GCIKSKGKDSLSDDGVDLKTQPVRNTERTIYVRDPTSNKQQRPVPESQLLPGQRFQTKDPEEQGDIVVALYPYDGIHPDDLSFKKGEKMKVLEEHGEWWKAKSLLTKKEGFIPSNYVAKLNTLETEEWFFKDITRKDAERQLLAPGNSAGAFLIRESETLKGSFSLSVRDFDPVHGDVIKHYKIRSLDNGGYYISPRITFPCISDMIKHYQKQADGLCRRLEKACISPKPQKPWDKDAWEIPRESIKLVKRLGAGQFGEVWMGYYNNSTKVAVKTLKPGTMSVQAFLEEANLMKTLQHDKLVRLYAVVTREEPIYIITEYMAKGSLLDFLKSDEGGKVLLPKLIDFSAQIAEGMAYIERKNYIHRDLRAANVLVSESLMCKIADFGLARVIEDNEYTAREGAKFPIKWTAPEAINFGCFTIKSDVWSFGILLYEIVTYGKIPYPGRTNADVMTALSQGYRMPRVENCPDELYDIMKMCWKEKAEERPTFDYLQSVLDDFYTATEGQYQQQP

Compound | remaining at 1 h, 1 µM [1] [%] | remaining at 1 h, 1 µM [2] [%] | Papp A→B at 2 h [3] [×10⁻⁶ cm/s] | Papp B→A at 2 h [4] [×10⁻⁶ cm/s] | IC50 [5] [nM] | concentration at 0.5 h [6] [nM] | concentration at 1 h [7] [nM] | concentration at 2 h [8] [nM] | concentration at 6 h [9] [nM] | concentration at 2 h [10] [nM] | concentration at 2 h [11] [nM] | concentration at 4 h [12] [nM] | concentration at 4 h [13] [nM] | Kp at 4 h [14] | pKa [15] | IC50 [16] [nM] | concentration at 24 h [19] [nM] | further results
COc1cc(-c2cncc(-c3ccc(N4CCNCC4)cc3)c2C)cc(OC)c1OC | – | – | – | – | – | 3020 | 4280 | 7490 | 13400 | 5250 | 2320 | 2680 | 888 | 0.3 | 8.6 | – | 1540 | inhibition [17]: 100%; inhibition [18]: 100%
COc1cc(-c2cncc3c2oc2cc(N4CCN(C)CC4)ccc23)cc(OC)c1OC | 9.5 | 37.4 | 4 | 2.5 | > 10000 | – | – | – | – | – | – | – | – | – | – | 609 | – | –
COc1cc(-c2cncc3c2COc2cc(N4CCN(C)CC4)ccc2-3)cc(OC)c1OC | 0.9 | 34.8 | 8.3 | 9 | 45 | – | – | – | – | – | – | – | – | – | – | 13 | – | –
COc1cc(-c2cncc3c2CN(C)Cc2cc(N4CCN(C)CC4)ccc2-3)cc(OC)c1OC | 65 | 58.3 | 1.5 | 2.5 | 18 | 134 | 254 | 277 | 300 | 75 | 4130 | 43 | 3250 | 75.6 | 8.12 | 7 | 17 | –
COc1cc(-c2cncc3c2COCc2cc(N4CCN(C)CC4)ccc2-3)cc(OC)c1OC | 4.3 | 29.7 | 16.5 | 13.6 | 7 | – | – | – | – | – | – | – | – | – | – | 3 | – | –

Now from value to molecule, other results behind:

remaining at 1 h, 1 µM [1] [%] | remaining at 1 h, 1 µM [2] [%] | Papp A→B at 2 h [3] [×10⁻⁶ cm/s] | Papp B→A at 2 h [4] [×10⁻⁶ cm/s] | IC50 [5] [nM] | concentration at 0.5 h [6] [nM] | concentration at 1 h [7] [nM] | concentration at 2 h [8] [nM] | concentration at 6 h [9] [nM] | concentration at 2 h [10] [nM] | concentration at 2 h [11] [nM] | concentration at 4 h [12] [nM] | concentration at 4 h [13] [nM] | Kp at 4 h [14] | pKa [15] | IC50 [16] [nM] | concentration at 24 h [19] [nM] | Compound | further results
10.3 | 21.2 | 13.9 | 11.5 | 15 | 3650 | 5050 | 3530 | 2230 | 980 | 2410 | 393 | 1470 | 3.7 | 8.54 | 2 | – | COc1cc(-c2cncc3c2CCOc2cc(N4CCN(C)CC4)ccc2-3)cc(OC)c1OC | –
75.7 | 62.3 | 4.2 | 9.4 | 5 | – | – | – | – | – | – | – | – | – | – | 2 | – | COc1cc(-c2cncc3c2COCc2cc(N4CCNCC4)ccc2-3)cc(OC)c1OC | –
98.6 | 73.2 | 0.8 | 4.2 | 11 | 323 | 466 | 523 | 1260 | – | – | – | – | – | – | 3 | 336 | COc1cc(-c2cncc3c2CN(C)Cc2cc(N4CCNCC4)ccc2-3)cc(OC)c1OC | inhibition [20]: Active; inhibition [21]: Active; inhibition [22]: Active; inhibition [23]: Active; inhibition [24]: Active; inhibition [25]: Active; inhibition [26]: Active
70.9 | 66.5 | 5.3 | 11.6 | 6 | 729 | 1070 | 1120 | 1890 | – | – | – | – | – | – | 2 | 63 | COc1cc(-c2cncc3c2CCOc2cc(N4CCNCC4)ccc2-3)cc(OC)c1OC | –
